ChEMBL document CHEMBL2380254, “Optimization of tocotrienols as antiproliferative and antimigratory leads” (Eur J Med Chem, 2013)

Legend:
HCT-116 = experiment: Growth inhibition of human HCT116 cells assessed as cell growth at 10 uM after 48 hrs by sulforhodamine B assay; type: functional; details: HCT-116, 48 h, read-out: Activity
Outline: (§1)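 NCI-60 single-dose screen at 10 µM: cells in RPMI 1640 with 5% FBS, preincubated 24 h, then exposed 48 h at 37 °C. TCA fixation (16% final for suspension cells), SRB staining, absorbance 515 nm. Percent growth relative to time-zero and untreated control plates; negative values indicate cell kill.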

RPMI-8226 = experiment: Growth inhibition of human RPMI8226 cells after 48 hrs by sulforhodamine B assay; type: functional; details: RPMI-8226, 48 h
Outline: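 NCI-60 suspension lines in RPMI 1640 with 5% FBS and 2 mM L-glutamine, preincubated 24 h. A five-concentration 10-fold series (0.001–100 µM) was given for 48 h at 37 °C. Settled cells were fixed with 80% TCA (16% final), stained with SRB, and read at 515 nm. GI50 was taken where 100×(T−T0)/(C−T0)=50, with T0 plates fixed at drug addition.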

U-251 = experiment: Growth inhibition of human U251 cells assessed as cell growth at 10 uM after 48 hrs by sulforhodamine B assay; type: functional; details: U-251, 48 h, read-out: Activity
Outline: (§2)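 Single-dose NCI-60 test at 10 µM. Cells were grown in RPMI 1640 with 5% FBS and 2 mM L-glutamine, preincubated 24 h, with T0 plates TCA-fixed. Exposure was 48 h at 37 °C, 5% CO2. Cells were fixed with cold TCA (final 10%, 4 °C, 60 min), stained with SRB and read at 515 nm. Percent growth was taken relative to T0 and untreated control; negative values denote cell kill.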

PC-3 = experiment: Growth inhibition of human PC3 cells after 48 hrs by sulforhodamine B assay; type: functional; details: PC-3, 48 h
Outline: (§3)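 NCI-60 panel cells grown in RPMI 1640 with 5% FBS and 2 mM L-glutamine, seeded at 5000–40,000 cells/well and preincubated 24 h. Five 10-fold dilutions (0.001–100 µM) from DMSO stocks were added for 48 h at 37 °C. Adherent cells were fixed with cold TCA (10% final) for 60 min at 4 °C, stained with 0.4% SRB, and read at 515 nm. GI50 was set where 100×(T−T0)/(C−T0)=50.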

NCI-H460 = experiment: Growth inhibition of human NCI-H460 cells after 48 hrs by sulforhodamine B assay; type: functional; details: NCI-H460, 48 h; outline: as §3
KM12 [1] = experiment: Growth inhibition of human KM12 cells after 48 hrs by sulforhodamine B assay; type: functional; details: KM12, 48 h
Outline: (§4)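 NCI-60 screen: cells in RPMI 1640 with 5% FBS and 2 mM glutamine, 5000–40,000 cells/well, preincubated 24 h. Five concentrations (10-fold dilutions; 100 to 0.001 µM) applied for 48 h at 37 °C. TCA fixation, SRB stain, absorbance at 515 nm. Time-zero plates included; GI50 where 100×(T−T0)/(C−T0)=50.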

K562 = experiment: Growth inhibition of human K562 cells assessed as cell growth at 10 uM after 48 hrs by sulforhodamine B assay; type: functional; details: K562, 48 h, read-out: Activity; outline: as §1
NCI-H226 [2] = experiment: Growth inhibition of human NCI-H226 cells after 48 hrs by sulforhodamine B assay; type: functional; details: NCI-H226, 48 h; outline: as §3
[3] = Antiproliferative activity against mouse +SA cells by MTT assay; type: functional, cell-based; details: +SA cell
Outline: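 Mouse +SA mammary epithelial cells in serum-free DMEM/F12 with BSA, transferrin, insulin and EGF. Compounds from DMSO stock conjugated to BSA (overnight, 37 °C); 0–40 µM, final DMSO <0.1%. MTT 0.42 mg/mL for 4 h at 37 °C, isopropanol solubilization, OD 570 nm. Cell number from a standard curve; IC50 by non-linear regression.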

SF-295 [4] = experiment: Growth inhibition of human SF295 cells after 48 hrs by sulforhodamine B assay; type: functional; details: SF-295, 48 h; outline: as §3
SN12C = experiment: Growth inhibition of human SN12C cells after 48 hrs by sulforhodamine B assay; type: functional
Outline: (§5)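 NCI-60 five-dose screen. Cells were grown in RPMI 1640 with 5% FBS and 2 mM L-glutamine, plated at 5000–40,000 cells/well and incubated 24 h before dosing, with T0 plates TCA-fixed. DMSO stocks were diluted to doses of […] and exposed 48 h at 37 °C, 5% CO2. Cells were fixed with cold TCA (final 10%, 60 min, 4 °C), stained with 0.4% SRB in 1% acetic acid for 10 min, solubilized in 10 mM trizma base and read at 515 nm. GI50 is where 100×(T−T0)/(C−T0)=50.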

NCI-H226 [5] = experiment: Growth inhibition of human NCI-H226 cells assessed as cell growth at 10 uM after 48 hrs by sulforhodamine B assay; type: functional; details: NCI-H226, 48 h, read-out: Activity
Outline: (§6)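 Single-dose NCI-60 screen: adherent cells in RPMI 1640 with 5% FBS were exposed to 10 µM for 48 h at 37 °C after a 24 h preincubation. They were fixed in situ with cold TCA (10% final), stained with 0.4% SRB in 1% acetic acid, solubilized in 10 mM Tris base, and read at 515 nm. Percent growth was taken relative to time-zero and control plates.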

T47D [6] = experiment: Growth inhibition of human T47D cells assessed as cell growth at 10 uM after 48 hrs by sulforhodamine B assay; type: functional; details: read-out: Activity; outline: as §2
T47D [7] = experiment: Growth inhibition of human T47D cells after 48 hrs by sulforhodamine B assay; type: functional; outline: as §5
KM12 [8] = experiment: Growth inhibition of human KM12 cells assessed as cell growth at 10 uM after 48 hrs by sulforhodamine B assay; type: functional; details: KM12, 48 h, read-out: Activity; outline: as §1
HCT-15 = experiment: Growth inhibition of human HCT15 cells after 48 hrs by sulforhodamine B assay; type: functional; details: HCT-15, 48 h; outline: as §4
TK-10 = experiment: Growth inhibition of human TK10 cells assessed as cell growth at 10 uM after 48 hrs by sulforhodamine B assay; type: functional; details: TK-10, 48 h, read-out: Activity; outline: as §2
IGROV-1 = experiment: Growth inhibition of human IGROV1 cells assessed as cell growth at 10 uM after 48 hrs by sulforhodamine B assay; type: functional; details: IGROV-1, 48 h, read-out: Activity; outline: as §1
DU-145 = experiment: Growth inhibition of human DU145 cells assessed as cell growth at 10 uM after 48 hrs by sulforhodamine B assay; type: functional; details: DU-145, 48 h, read-out: Activity; outline: as §1
MCF7 = experiment: Growth inhibition of human MCF7 cells assessed as cell growth at 10 uM after 48 hrs by sulforhodamine B assay; type: functional; details: MCF7, 48 h, read-out: Activity; outline: as §6
[9] = Growth inhibition of human NCI-ADR-RES cells after 48 hrs by sulforhodamine B assay; type: functional; outline: as §3
SF-295 [10] = experiment: Growth inhibition of human SF295 cells assessed as cell growth at 10 uM after 48 hrs by sulforhodamine B assay; type: functional; details: SF-295, 48 h, read-out: Activity; outline: as §6
SK-MEL-2 = experiment: Growth inhibition of human SK-MEL-2 cells after 48 hrs by sulforhodamine B assay; type: functional; details: SK-MEL-2, 48 h; outline: as §3

SMILES | growth at 10 µM (HCT-116) [%] | GI50 (RPMI-8226) [µM] | growth at 10 µM (U-251) [%] | GI50 (PC-3) [µM] | GI50 (NCI-H460) [µM] | GI50 (KM12 [1]) [µM] | GI50 (NCI-H226 [2]) [µM] | IC50 [3] [µM] | GI50 (SF-295 [4]) [µM] | GI50 (SN12C) [µM] | growth at 10 µM (NCI-H226 [5]) [%] | growth at 10 µM (T47D [6]) [%] | GI50 (T47D [7]) [µM] | growth at 10 µM (KM12 [8]) [%] | GI50 (HCT-15) [µM] | growth at 10 µM (TK-10) [%] | growth at 10 µM (IGROV-1) [%] | growth at 10 µM (DU-145) [%] | growth at 10 µM (MCF7) [%] | GI50 [9] [µM] | other results
CC(C)=CCC/C(C)=C/CC/C(C)=C/CC[C@]1(C)CCc2c3c(c(C)c(C)c2O1)OCN(CCCCCO)C3 | 36.1 | 9.91 | 58.6 | 5.71 | 5.18 | 7.41 | 6.19 | 1.7 | 6.12 | 5.56 | 102 | 94.4 | 6.17 | 29.3 | 6.24 | 97.5 | 63.7 | 99.6 | 24.3 | 5.89 | growth at 10 µM (K562): -55.4%; growth at 10 µM (SF-295 [10]): 92.7%; GI50 (SK-MEL-2): 7.47 µM
CC(C)=CCC/C(C)=C/CC/C(C)=C/CC[C@]1(C)CCc2c3c(cc(C)c2O1)OCN(C1CCN(Cc2ccccc2)CC1)C3 | -81.9 | 0.324 | -66.6 | 0.581 | 0.618 | 0.699 | 2.21 | 0.8 | 1.88 | 1.46 | 101 | 89.3 | 2.18 | -44 | 4.03 | 82.5 | -48.5 | 65.3 | -36 | 2.56 | growth at 10 µM (K562): -29.3%; growth at 10 µM (SF-295 [10]): 93.2%; GI50 (SK-MEL-2): 2.3 µM
CC(C)=CCC/C(C)=C/CC/C(C)=C/CC[C@]1(C)CCc2c3c(cc(C)c2O1)OCN(CCc1ccc(O)cc1)C3 | -58.2 | 4.03 | -32 | 5.07 | 1.12 | 1.6 | 5.4 | 0.91 | 6.22 | 4.9 | 88.7 | 6.16 | 6.06 | -19.4 | 5.87 | 100 | 0.45 | 42.1 | -86.3 | 5.93 | growth at 10 µM (K562): 3.51%; growth at 10 µM (SF-295 [10]): 102%; GI50 (SK-MEL-2): 7.02 µM
CC(C)=CCC/C(C)=C/CC/C(C)=C/CC[C@]1(C)CCc2c3c(c(C)c(C)c2O1)OCN(CCCCCCO)C3 | -92.7 | 3.36 | -75.2 | 2.52 | 3.15 | 2.84 | 2.81 | 2.1 | 2.97 | 2.5 | 97.3 | 8.28 | 2.84 | 7.87 | 2.69 | 97.9 | -23.6 | 77 | -69.5 | 2.87 | growth at 10 µM (SF-295 [10]): 61.7%; GI50 (SK-MEL-2): 3.27 µM
CC(C)=CCC/C(C)=C/CC/C(C)=C/CC[C@]1(C)CCc2c3c(c(C)c(C)c2O1)OCN(CCCCO)C3 | -72.3 | 5.15 | 14.8 | 8.37 | 1.94 | 1.94 | > 10 | 2.2 | 2.08 | 7.98 | 100 | 59.1 | > 10 | 27.3 | 4.8 | 101 | 48.2 | 88.8 | 10.1 | > 10 | growth at 10 µM (SF-295 [10]): 97.2%; GI50 (SK-MEL-2): > 10 µM
